Test results taken from ChEMBL document CHEMBL5126600, “Discovery of the First-in-Class G9a/GLP Covalent Inhibitors” (J Med Chem, 2022).
pIC50, pKd: −log10 of the molar value.

How the values were obtained:
[1] = target: Histone-lysine N-methyltransferase SUV39H2 (Homo sapiens) (UniProt Q9H5I1); test: Inhibition of N-terminal fusion protein with C-terminal His-tagged SUV39H2 (46 to 410 residues) (unknown origin) expressed in Escherichia coli at 1 uM using 3H-SAM as a substrate relative to control
How it was run: (§1)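 Contracted 3H-SAM methyl-transfer scintillation proximity assay against a panel of methyltransferases; compound tested at 1 μM in duplicate; inhibition expressed as percent of control enzyme activity.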

[2] = target: Histone-lysine N-methyltransferase SETD1B (Homo sapiens) (UniProt Q9UPS6); test: Inhibition of N-terminal GST-tagged SET1B (1629 to 1923 residues) (unknown origin) expressed in Escherichia coli at 1 uM using 3H-SAM as a substrate relative to control; how it was run: as §1
[3] = target: Histone-lysine N-methyltransferase, H3 lysine-79 specific (Homo sapiens) (UniProt Q8TEK3); test: Inhibition of N-terminal GST-tagged human DOT1L (1 to 416 residues) expressed in Escherichia coli at 1 uM using 3H-SAM as a substrate relative to control; how it was run: as §1
[4] = target: Histone-lysine N-methyltransferase SETD7 (Homo sapiens) (UniProt Q8WTS6); test: Inhibition of N-terminal and GST-tagged C-terminal His-tagged SET7/9 (2 to 366 residues) (unknown origin) expressed in Escherichia coli at 1 uM using 3H-SAM as a substrate relative to control; how it was run: as §1
[5] = target: N-lysine methyltransferase KMT5A (Homo sapiens) (UniProt Q9NQR1); test: Inhibition of SETD8 (unknown origin) at 1 uM using 3H-SAM as a substrate relative to control; how it was run: as §1
[6] = target: Histone-lysine N-methyltransferase NSD3 (Homo sapiens) (UniProt Q9BZ95); test: Inhibition of N-terminal GST tagged NSD3 (1021 to 1322 residues) (unknown origin) expressed in Escherichia coli at 1 uM using 3H-SAM as a substrate relative to control; how it was run: as §1
[7] = target: Histone-lysine N-methyltransferase, H3 lysine-36 specific (Homo sapiens) (UniProt Q96L73); test: Inhibition of N-terminal His-tagged NSD1 (1538 to 2696 residues) (unknown origin) expressed in baculovirus expression system at 1 uM using 3H-SAM as a substrate relative to control; how it was run: as §1
MDA-MB-231 = test: Down regulation of H3K9 dimethylation in human MDA-MB-231 cells after 24 to 72 hrs by Western blot analysis; format: functional, cell-based; conditions: dose 0.2-5 µM, time lower […], time upper 72.0 hrs, DDE = dose-dependent effect
[8] = target: T1, Histone-lysine N-methyltransferase EHMT2 (Homo sapiens) (UniProt Q96KQ7); test: Inhibition of human G9a (913 to 1193 residues) assessed as covalent modification by measuring G9a adduct formation at 50 uM incubated for 1 hr by mass spectrometry relative to control
T1 sequence (whole entry): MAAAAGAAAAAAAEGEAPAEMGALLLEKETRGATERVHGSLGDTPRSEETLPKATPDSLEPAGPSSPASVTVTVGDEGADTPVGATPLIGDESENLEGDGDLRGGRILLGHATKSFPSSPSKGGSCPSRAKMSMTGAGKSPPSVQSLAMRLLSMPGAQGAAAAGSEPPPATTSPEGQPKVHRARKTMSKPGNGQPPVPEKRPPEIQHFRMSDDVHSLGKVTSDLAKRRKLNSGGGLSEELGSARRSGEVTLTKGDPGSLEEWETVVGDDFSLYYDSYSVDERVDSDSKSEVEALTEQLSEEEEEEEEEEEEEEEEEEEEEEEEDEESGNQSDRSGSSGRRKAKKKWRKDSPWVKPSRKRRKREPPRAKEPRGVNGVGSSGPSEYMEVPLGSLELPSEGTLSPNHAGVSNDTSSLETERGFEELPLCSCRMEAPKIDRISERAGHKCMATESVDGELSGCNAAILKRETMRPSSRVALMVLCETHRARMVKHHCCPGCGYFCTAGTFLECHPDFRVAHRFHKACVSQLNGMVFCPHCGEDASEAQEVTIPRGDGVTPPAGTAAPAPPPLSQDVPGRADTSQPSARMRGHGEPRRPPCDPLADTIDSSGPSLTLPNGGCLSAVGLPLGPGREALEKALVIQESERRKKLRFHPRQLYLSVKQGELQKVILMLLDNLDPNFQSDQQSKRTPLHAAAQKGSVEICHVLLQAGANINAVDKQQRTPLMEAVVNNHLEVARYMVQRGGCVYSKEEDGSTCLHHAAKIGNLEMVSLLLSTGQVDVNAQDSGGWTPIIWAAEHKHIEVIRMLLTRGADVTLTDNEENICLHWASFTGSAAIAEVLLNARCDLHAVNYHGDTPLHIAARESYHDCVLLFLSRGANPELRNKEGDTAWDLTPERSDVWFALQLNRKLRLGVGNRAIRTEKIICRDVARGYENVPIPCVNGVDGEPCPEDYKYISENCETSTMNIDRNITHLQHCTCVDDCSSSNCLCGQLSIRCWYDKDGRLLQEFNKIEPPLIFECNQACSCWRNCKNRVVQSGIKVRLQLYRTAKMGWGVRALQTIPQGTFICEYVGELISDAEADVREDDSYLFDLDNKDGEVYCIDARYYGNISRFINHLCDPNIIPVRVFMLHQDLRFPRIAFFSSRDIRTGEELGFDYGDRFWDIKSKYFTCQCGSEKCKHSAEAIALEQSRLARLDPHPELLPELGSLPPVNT
How it was run: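 Purified G9a or GLP catalytic domain (5 μM) in 50 mM Tris-HCl pH 7.5, 150 mM NaCl incubated with 50 μM compound or DMSO at room temperature (1 h, or 30 and 60 min in time course); intact mass by ESI LC/MS-TOF; adduct % = adduct/(protein + adduct) × 100.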

[9] = target: Histone-lysine N-methyltransferase EZH1 (Homo sapiens) (UniProt Q92800); test: Inhibition of N-terminal His-tagged full-length recombinant human EZH1 ( 2 to 747 residues) expressed in baculovirus expression system at 1 uM using 3H-SAM as a substrate relative to control; how it was run: as §1
[10] = target: T2, Histone-lysine N-methyltransferase EHMT2 (Homo sapiens, UniProt Q96KQ7); test: Inhibition of human G9a (913 to 1193 residues) using H3 peptide as substrate measured upto 45 mins in presence of SAM cofactor
T2 sequence (Q96KQ7 whole entry): T1 sequence (whole entry)

[11] = target: T1, Histone-lysine N-methyltransferase EHMT2 (Homo sapiens); test: Inhibition of human G9a (913 to 1193 residues) using H3 peptide as substrate in presence of SAM cofactor by scintillation counting method; conditions: time 5-45 min, TDE = time-dependent effect
How it was run: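 Contracted scintillation proximity assay following 3H-methyl transfer from SAM (1 μM) to H3 peptide (0.05 μM) by G9a or GLP (5 nM each), with preincubation times of 5, 15 or 45 min; four replicates.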

[12] = target: T2, Histone-lysine N-methyltransferase EHMT2; test: Binding affinity to human G9a (913 to 1193 residues) assessed as dissociation constant by isothermal titration calorimetry method
How it was run: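 Initial 0.4 μL injection, then 13 injections of 500 μM compound from the syringe, stirred at 750 rpm. Experiment time about 50 min. Data fitted to a single binding site model. Mean ± SD of two independent measurements.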

Chain of Histone-lysine N-methyltransferase SUV39H2 (Homo sapiens) (Q9H5I1 whole entry, the tested form may be a part): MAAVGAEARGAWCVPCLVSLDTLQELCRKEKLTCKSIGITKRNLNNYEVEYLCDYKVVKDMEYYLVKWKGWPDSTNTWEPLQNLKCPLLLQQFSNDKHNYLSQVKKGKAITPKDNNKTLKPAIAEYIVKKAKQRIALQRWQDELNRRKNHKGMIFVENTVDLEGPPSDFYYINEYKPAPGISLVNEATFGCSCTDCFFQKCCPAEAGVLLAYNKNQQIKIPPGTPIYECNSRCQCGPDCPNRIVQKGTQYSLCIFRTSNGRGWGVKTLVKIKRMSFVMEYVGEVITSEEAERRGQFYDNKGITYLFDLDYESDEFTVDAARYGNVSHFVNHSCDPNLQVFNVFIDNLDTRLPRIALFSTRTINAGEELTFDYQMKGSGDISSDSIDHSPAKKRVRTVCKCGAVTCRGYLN
Chain of N-lysine methyltransferase KMT5A (Homo sapiens) (Q9NQR1 whole entry, the tested form may be a part): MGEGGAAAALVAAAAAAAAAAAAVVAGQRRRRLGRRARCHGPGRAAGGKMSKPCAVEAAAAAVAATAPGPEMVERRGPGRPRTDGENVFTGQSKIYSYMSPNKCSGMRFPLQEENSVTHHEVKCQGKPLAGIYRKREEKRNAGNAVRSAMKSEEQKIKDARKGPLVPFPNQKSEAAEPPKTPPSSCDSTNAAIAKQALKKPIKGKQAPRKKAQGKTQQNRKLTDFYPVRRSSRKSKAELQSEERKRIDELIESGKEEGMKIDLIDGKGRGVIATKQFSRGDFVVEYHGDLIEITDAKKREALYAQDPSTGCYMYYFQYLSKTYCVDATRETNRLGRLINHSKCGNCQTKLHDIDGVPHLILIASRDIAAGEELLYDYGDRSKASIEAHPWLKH
Chain of Histone-lysine N-methyltransferase NSD3 (Homo sapiens) (Q9BZ95 whole entry, the tested form may be a part): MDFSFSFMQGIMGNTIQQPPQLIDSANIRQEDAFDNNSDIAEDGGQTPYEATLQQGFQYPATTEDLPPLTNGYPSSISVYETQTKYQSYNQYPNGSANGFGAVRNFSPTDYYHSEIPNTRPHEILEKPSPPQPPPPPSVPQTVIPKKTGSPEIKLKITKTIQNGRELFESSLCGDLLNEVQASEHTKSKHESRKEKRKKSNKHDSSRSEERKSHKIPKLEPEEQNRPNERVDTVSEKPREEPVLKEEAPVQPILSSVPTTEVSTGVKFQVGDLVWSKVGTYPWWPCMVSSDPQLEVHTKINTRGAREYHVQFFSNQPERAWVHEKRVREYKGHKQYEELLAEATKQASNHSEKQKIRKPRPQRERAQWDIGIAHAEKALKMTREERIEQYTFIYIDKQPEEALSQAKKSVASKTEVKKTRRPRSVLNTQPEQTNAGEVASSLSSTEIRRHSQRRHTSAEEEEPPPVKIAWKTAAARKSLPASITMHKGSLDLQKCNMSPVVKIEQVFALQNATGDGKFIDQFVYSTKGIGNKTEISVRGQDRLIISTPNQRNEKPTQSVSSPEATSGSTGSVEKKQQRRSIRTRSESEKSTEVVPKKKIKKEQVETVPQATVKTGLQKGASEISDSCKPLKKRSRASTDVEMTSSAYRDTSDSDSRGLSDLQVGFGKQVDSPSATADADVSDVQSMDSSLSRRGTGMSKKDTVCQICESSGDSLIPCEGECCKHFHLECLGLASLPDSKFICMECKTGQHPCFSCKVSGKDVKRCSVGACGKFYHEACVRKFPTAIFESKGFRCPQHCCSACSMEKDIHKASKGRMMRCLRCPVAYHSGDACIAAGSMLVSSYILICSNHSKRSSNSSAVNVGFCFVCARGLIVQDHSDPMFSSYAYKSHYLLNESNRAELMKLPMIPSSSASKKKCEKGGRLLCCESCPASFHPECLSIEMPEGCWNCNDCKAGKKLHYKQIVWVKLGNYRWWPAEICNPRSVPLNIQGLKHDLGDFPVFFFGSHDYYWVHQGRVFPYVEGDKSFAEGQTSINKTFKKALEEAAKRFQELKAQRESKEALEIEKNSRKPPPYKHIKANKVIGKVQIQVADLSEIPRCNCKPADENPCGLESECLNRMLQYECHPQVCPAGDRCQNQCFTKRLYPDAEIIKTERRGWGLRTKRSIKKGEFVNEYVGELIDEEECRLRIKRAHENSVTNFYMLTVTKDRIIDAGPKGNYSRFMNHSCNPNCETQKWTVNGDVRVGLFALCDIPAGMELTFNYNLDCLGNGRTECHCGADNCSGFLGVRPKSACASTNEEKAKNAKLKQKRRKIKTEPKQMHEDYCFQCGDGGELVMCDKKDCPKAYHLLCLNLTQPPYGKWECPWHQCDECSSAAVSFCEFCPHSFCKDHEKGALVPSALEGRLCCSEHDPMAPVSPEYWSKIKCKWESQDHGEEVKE
Chain of Histone-lysine N-methyltransferase, H3 lysine-36 specific (Homo sapiens) (Q96L73 whole entry, the tested form may be a part): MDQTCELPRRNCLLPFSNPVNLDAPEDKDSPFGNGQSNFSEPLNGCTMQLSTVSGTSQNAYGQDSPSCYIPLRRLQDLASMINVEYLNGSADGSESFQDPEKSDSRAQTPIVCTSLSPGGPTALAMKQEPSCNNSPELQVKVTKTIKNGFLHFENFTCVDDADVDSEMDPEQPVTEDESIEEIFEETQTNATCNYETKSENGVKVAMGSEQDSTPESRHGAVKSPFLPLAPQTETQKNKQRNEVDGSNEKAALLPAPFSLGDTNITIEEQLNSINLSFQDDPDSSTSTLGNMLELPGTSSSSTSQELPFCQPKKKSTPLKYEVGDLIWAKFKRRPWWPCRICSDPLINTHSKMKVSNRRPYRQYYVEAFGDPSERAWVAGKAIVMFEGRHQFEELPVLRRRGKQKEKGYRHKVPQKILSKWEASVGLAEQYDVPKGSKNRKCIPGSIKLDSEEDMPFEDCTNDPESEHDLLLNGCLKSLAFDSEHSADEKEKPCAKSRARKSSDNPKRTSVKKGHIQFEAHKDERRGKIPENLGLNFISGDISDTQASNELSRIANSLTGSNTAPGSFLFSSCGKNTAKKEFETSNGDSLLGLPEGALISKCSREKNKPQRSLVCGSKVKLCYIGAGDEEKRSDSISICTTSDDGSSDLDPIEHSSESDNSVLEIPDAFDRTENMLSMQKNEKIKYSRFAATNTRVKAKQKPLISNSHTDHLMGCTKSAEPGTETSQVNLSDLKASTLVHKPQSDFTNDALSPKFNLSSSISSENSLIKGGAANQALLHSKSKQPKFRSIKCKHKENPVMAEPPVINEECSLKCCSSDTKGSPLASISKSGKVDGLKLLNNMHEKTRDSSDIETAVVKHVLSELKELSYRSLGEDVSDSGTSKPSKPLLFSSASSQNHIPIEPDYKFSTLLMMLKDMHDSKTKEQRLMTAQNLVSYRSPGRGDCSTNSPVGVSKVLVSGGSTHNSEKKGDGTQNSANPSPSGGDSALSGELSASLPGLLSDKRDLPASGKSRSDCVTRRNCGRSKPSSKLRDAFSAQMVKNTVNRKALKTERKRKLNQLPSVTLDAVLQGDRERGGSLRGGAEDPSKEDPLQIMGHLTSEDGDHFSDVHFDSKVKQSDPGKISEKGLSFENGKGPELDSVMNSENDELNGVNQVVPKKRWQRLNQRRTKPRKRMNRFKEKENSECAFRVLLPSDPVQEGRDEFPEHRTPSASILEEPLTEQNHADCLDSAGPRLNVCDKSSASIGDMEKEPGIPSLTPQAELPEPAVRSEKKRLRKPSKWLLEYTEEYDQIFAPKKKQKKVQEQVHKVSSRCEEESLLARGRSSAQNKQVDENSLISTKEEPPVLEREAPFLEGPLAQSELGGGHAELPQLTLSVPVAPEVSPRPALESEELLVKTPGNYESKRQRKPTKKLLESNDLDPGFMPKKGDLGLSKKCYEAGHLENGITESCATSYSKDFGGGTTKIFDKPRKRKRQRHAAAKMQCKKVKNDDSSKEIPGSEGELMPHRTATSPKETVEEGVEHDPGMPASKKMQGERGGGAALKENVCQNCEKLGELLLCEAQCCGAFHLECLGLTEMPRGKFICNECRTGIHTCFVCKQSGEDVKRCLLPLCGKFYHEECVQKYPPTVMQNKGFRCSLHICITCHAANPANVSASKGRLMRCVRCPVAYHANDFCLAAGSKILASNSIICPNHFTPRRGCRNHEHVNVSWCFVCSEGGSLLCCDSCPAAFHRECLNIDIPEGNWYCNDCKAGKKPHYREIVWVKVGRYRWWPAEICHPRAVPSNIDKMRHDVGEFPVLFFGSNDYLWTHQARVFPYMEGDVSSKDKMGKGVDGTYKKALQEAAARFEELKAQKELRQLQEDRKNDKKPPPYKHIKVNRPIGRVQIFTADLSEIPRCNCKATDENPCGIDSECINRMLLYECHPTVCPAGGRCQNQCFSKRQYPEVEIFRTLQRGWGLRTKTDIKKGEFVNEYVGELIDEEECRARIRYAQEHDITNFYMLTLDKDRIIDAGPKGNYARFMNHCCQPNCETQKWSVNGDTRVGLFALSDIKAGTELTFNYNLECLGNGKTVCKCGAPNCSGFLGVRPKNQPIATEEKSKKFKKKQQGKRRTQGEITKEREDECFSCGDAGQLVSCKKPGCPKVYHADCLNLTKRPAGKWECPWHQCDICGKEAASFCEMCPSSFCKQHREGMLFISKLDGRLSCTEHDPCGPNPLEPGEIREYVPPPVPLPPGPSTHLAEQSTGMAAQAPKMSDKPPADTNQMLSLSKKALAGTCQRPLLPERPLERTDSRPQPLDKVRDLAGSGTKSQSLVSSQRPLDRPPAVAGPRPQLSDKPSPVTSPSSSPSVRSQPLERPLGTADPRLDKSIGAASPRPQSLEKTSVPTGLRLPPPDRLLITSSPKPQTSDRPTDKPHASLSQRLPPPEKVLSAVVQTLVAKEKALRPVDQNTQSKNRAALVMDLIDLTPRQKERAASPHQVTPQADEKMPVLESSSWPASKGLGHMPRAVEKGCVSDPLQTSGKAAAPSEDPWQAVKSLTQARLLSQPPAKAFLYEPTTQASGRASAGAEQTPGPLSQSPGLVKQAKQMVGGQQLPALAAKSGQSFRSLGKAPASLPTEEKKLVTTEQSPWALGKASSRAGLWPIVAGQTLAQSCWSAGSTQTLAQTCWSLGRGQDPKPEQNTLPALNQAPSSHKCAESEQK

- inhibition [1]: < 50%
- inhibition [2]: < 50%
- inhibition [3]: < 50%
- inhibition [4]: < 50%
- inhibition [5]: < 50%
- inhibition [6]: < 50%
- inhibition [7]: < 50%
- inhibition [8]: 50%
- inhibition [9]: < 50%
- pIC50 [10]: 7.00
- inhibition [11]: Tde
- pKd [12]: 7.36
Structure (SMILES): C=CC(=O)Nc1cc(NC2CCN(C(C)C)CC2)c2cc(OC)c(OCCCN3CCCC3)cc2n1
- Activity (MDA-MB-231): Dde
